This note sets out measurements from ChEMBL document CHEMBL1143066, “Characterization and optimization of selective, nonpeptidic inhibitors of cathepsin S with an unprecedented binding mode” (J Med Chem, 2007).

One may read the Ki as a dissociation constant, usually derived from enzyme kinetics or from competition with a known ligand. Higher therefore signals lower affinity.

One experiment has as its target Cathepsin B (Homo sapiens, UniProt P07858). Put plainly: Inhibition of cathepsin B. Summed up:
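Cathepsin B (2 nM) in pH 6.1 phosphate/NaCl/DTT/EDTA/Tween-20 buffer, preincubated with inhibitor (in DMSO) for 5 min at 37 °C. Cbz-Phe-Arg-AMC 2.5 µM then added and AMC followed for 5 min (ex 355/em 450 nm). Five inhibitor levels spanning 10–90% inhibition, in duplicate. IC50 from V_i/V_o plots, converted as K_i = IC50 − E_t/2.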

The target of the next experiment is T1, Cathepsin K (Homo sapiens, UniProt P43235).
T1 sequence (P43235 whole entry): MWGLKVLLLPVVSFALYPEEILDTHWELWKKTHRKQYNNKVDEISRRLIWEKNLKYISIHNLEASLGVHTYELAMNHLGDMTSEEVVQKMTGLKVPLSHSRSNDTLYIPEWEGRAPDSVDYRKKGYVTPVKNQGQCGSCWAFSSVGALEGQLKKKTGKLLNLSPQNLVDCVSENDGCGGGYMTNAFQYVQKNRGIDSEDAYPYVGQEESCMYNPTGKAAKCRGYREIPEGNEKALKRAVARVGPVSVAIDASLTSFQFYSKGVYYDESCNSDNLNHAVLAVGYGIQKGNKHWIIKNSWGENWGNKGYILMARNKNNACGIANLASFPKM
The experiment in a line: Inhibition of cathepsin K. Summed up:
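Cathepsin K at 10 nM, preincubated 5 min at 37 °C with DMSO-delivered inhibitor in pH 6.1 sodium phosphate buffer with NaCl, DTT, EDTA, Tween-20. Then 2.5 µM Cbz-Phe-Arg-AMC; AMC release monitored for 5 min (ex 355/em 450 nm). Duplicates at five inhibitor concentrations giving 10–90% inhibition. K_i = IC50 − E_t/2, with IC50 from V_i/V_o versus concentration.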

The target of the next experiment is Procathepsin L (Homo sapiens, UniProt P07711). Put plainly: Inhibition of cathepsin L.
Procathepsin L, sequence (P07711 whole entry): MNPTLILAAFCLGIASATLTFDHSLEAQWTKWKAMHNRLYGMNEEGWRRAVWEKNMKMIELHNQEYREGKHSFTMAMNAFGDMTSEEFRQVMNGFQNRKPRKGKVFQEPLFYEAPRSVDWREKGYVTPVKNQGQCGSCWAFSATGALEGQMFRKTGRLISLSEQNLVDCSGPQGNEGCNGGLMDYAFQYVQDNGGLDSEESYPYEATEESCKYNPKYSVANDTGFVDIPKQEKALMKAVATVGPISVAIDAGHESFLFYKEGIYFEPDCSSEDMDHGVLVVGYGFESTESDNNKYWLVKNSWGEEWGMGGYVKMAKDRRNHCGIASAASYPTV
Another experiment deals with Cathepsin S (Homo sapiens, UniProt P25774). Put plainly: Inhibition of cathepsin S. Summed up: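 Cathepsin S 0.7 nM with inhibitor (added in DMSO), 5 min at 37 °C in pH 6.1 phosphate buffer containing NaCl, DTT, EDTA and Tween-20. IC50 from V_i/V_o plot, converted to K_i via IC50 − E_t/2.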
Cathepsin S, sequence (P25774 whole entry): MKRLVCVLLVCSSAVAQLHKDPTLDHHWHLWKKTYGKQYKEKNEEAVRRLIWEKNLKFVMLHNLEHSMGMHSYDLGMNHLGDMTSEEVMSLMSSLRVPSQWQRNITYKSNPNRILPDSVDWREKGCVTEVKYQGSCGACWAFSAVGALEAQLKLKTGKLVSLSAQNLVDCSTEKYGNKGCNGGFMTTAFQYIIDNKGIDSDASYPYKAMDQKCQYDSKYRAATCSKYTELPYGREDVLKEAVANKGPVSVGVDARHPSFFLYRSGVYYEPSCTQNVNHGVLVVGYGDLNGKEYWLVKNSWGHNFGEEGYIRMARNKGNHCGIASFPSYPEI

Structures are written as SMILES. Where only a bound is given, the exact number is not on record here.

As for `CC(C)Cc1ccc(-c2ccccc2OCC=O)c(F)c1F`, the inhibition constant Ki was more than 15000 nM on Cathepsin B, 1240 nM at Cathepsin K, more than 15000 nM at Procathepsin L and 9.6 nM at Cathepsin S.
`O=CCOc1ccccc1-c1ccc(F)c(F)c1F`: the results for the Ki at Cathepsin B and on Cathepsin K were more than 15000 nM and 1510 nM, respectively.
Consider `CCCc1ccc(-c2ccccc2OCC=O)c(F)c1F`, for which the inhibitory constant (Ki) at Cathepsin B is more than 15000 nM; on Cathepsin K, 1280 nM; at Cathepsin S it was 48.7 nM.
